Experimental findings from article PMC4887451 (Natural product communications, 2015) are described below.

Converted amounts (≈) assume the structure as drawn. A value given as a limit tells only on which side of the number the result lay.

Common to all, as to assay type: cell-based
The test system of assay [1] is Trypanosoma brucei brucei. In words: antitrypanosomal Alamar Blue assay on Trypanosoma brucei trypomastigotes. The procedure, abridged: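 Trypomastigote cultures of T. brucei brucei exposed to test compound, with viability read by Alamar Blue. DFMO served as positive control.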
Assay [2] relates to Candida glabrata ATCC 90030. In words: antifungal screening. The following applies: Nakaseomyces glabratus, ATCC90030, read-out: IC50 against Candida glabrata. The procedure, abridged: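 Tested alongside C. albicans ATCC 90028, C. krusei ATCC 6258, Cryptococcus neoformans ATCC 90113 and Aspergillus fumigatus ATCC 204305, following a previously described procedure. IC50 derived by curve fitting. Amphotericin B was the positive control.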

The subject of assay [3] is chloroquine-sensitive (D6) Plasmodium falciparum. Briefly: antiplasmodial screening by plasmodial LDH activity, D6 strain. As to conditions: for selectivity index (SI), ratio of VERO IC50 to D6 IC50: VERO mammalian cell line.
The test system of assay [4] is chloroquine-resistant (W2) Plasmodium falciparum. Briefly: antiplasmodial screening by plasmodial LDH activity, W2 strain. The following applies: for selectivity index (SI), ratio of VERO IC50 to W2 IC50: VERO mammalian cell line.

`C=C[C@]1(C)CC[C@H](C(C)(C)O[C@@H]2O[C@H](CO[C@@H]3OC[C@@H](O)[C@H](O)[C@H]3O)[C@@H](O)[C@H](O)[C@H]2O)O1` (relative stereo) [Compound 9, (3S, 6R) cis-linalool 3,6 oxide, O-β-D-xylopyranosyl-(1″→6′)-β-D-glucopyranoside]: in assay [1], the “IC50, trypanocidal activity against Trypanosoma brucei brucei” value (“IC50, trypanocidal activity” for short) was found to be 8.18 µg/mL (≈ 17.6 µM) and the “IC90, trypanocidal activity against Trypanosoma brucei brucei” value (“IC90, trypanocidal activity” below) was over 10 µg/mL.

For the compound `C[C@@H]1[C@H](O)[C@@H](C)/C=C/C=C/C=C/C=C/C=C/C=C/C=C/[C@H](O[C@@H]2O[C@H](C)[C@@H](O)[C@H](N)[C@@H]2O)C[C@@H]2O[C@](O)(C[C@@H](O)C[C@@H](O)[C@H](O)CC[C@@H](O)C[C@@H](O)CC(=O)O[C@H]1C)C[C@H](O)[C@H]2C(=O)O` [AMB, amphotericin B, reference compound], the IC50 in assay [2] turned out to be 0.34 µg/mL (≈ 0.368 µM).

As to `C[C@@H]1O[C@@H](Oc2cc(O)c3c(=O)c(O)c(-c4ccc(O)c(O)c4)oc3c2)[C@H](O)[C@H](O)[C@H]1O` [Compound 15, quercetin-7-O-α-L-rhamnopyranoside], in assay [1], the “IC50, trypanocidal activity” value was determined as 9.02 µg/mL (≈ 20.1 µM) and the “IC90, trypanocidal activity” value was over 10 µg/mL.

Consider `O=c1c(O)c(-c2ccc(O)c(O)c2)oc2cc(O)cc(O)c12` [Compound 16, quercetin], for which the IC50 in assay [2] came out at 8.66 µg/mL (≈ 28.7 µM).

As to `COC(=O)C1(O)CC(O)C(OC(=O)/C=C/c2ccc(O)c(O)c2)C(OC(=O)/C=C/c2ccc(O)c(O)c2)C1` (centres unmarked) [Compound 20, 4,5-dicaffeoyl quinic acid methyl ester], the “selectivity index (SI), ratio of VERO IC50 to D6 IC50” value in assay [3] was over 1.4. The “IC50 against chloroquine-sensitive (D6) Plasmodium falciparum” value in assay [3] (plasmodial LDH activity) was 3.29 µg/mL (≈ 6.2 µM). Moreover, the “selectivity index (SI), ratio of VERO IC50 to W2 IC50” value in assay [4] was over 1. The “IC50 against chloroquine-resistant (W2) Plasmodium falciparum” value in assay [4] (plasmodial LDH activity) turned out to be 4.53 µg/mL (≈ 8.54 µM).

On to `NCCCC(N)(C(=O)O)C(F)F` (centres unmarked) [DFMO, difluoromethylornithine, reference compound], for which, in assay [1], the “IC50, trypanocidal activity” value amounted to 2.30 µg/mL (≈ 12.6 µM) and the “IC90, trypanocidal activity” value came out at 5.20 µg/mL (≈ 28.5 µM).

Take `CCN(CC)CCCC(C)Nc1ccnc2cc(Cl)ccc12` (centres unmarked) [chloroquine, reference compound]: the “selectivity index (SI), ratio of VERO IC50 to D6 IC50” value in assay [3] is on record as over 9. Moreover, in assay [4], the “selectivity index (SI), ratio of VERO IC50 to W2 IC50” value was over 2.1.

As a reminder, the IC50 is the point on the concentration scale where inhibition reaches its midpoint.
